T cruzi inh – T. cruzi replication inhibition; inhibition, % (test concentration not listed); T. cruzi beta-gal in NIH3T3, luminescence, 90 h; actives 1.4% (n = 300,000);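 active means mean inhibition across valid replicates above about 55%, limit read from the data; inconclusive means mean below that limit but half or more replicates reach it; inactive means mean below it, under half of replicates reach it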;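 further: signal also drops with host cell toxicity which is not excluded here; 0% = plate median of DMSO wells and 100% = zero luminescence signal; higher percent means less beta-gal luminescence so fewer parasites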
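System – NIH/3T3 host cells with β-galactosidase reporter T. cruzi · Doses – single 50 nL compound addition per well in DMSO · Reagent – 5000 T. cruzi trypomastigotes/well · Medium – Low-serum DMEM with 2% FBS · Timing – ≥90 h infection period, 3 h prior cell attachment · Evaluation – parasite load inhibition, % · Technique – GalScreen luminescence, 60 min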
HSF1 inhib – HSF1 inhibition; activity change, negative = inhibition, % at 7.5 µM (by protocol); NIH3T3-HGL HSE-luciferase, MG132-induced, luminescence 8 h; active compounds read low; actives 0.77% (n = 300,000);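 active means more than half of replicate wells show activity change below -50%, luminescence cut by over half; inconclusive means some wells, but at most half, below -50%; inactive means no replicate well below -50%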;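 further: luciferase reports HSF-1 transcriptional activity via heat shock element; 0% = median of DMSO wells and -100% = zero luminescence signal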
Lmaj promast – Leishmania major promastigote growth inhibition; Leishmania major promastigotes, resazurin fluorescence viability; inhibition, % at 10 µM; actives 9% (n = 200,000); AID 1063; in the data active means inhibition above about 50%;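 further: promastigotes grown with compound for 44 hours at 28 °C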
Hsp70 activator – Hsp70 transcriptional activation, primary screen | HeLa Hsp70 promoter luciferase reporter, luminescence; scaled: vehicle 0, proteasome-inhibitor control 100% | activation, % at 10 µM | actives 0.04% (n = 200,000) | AID 1203;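 active means activation above the mean across all tested compounds plus 3 SD, cutoff set per campaign, cut at about 5.5% in these data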;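 further: 100% = MG132 at 30 µM as the positive control and 0% = DMSO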
HSF1 activator – increases HSF-1 driven luciferase reporter signal; actives 1.7% (n = 300,000); NIH3T3-HGL HSF-1 luciferase reporter, MG132, 8 h; 100% = twice DMSO control signal; activation, % at 9 µM;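 active means mean replicate activation of at least 50% with a set share of replicates each reaching 50%; inconclusive means only one of those two conditions met; inactive means mean below 50% and too few replicates reaching it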;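 further: 0% = median of the neutral control wells and 100% = twice that signal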
An asterisk follows results filed as active; ? = inconclusive; . = not tested or not shown. This excerpt belongs to a sample that is enriched for hits.

SMILES | T cruzi inh | HSF1 inhib | Lmaj promast | Hsp70 activator | HSF1 activator
O=c1c2c(ncn2C2CCCC2)n(Cc2ccccc2)c(=O)n1CCOc1ccccc1 | 16 | -3 | 4 | 0 | -14
COc1ccc(CCNC(=O)C2CCCN2C(=O)Nc2ccc(F)cc2)cc1OC (centres undefined) | 3 | -4 | . | . | 9
O=C(c1ccc(Br)cc1)N1CCCc2ccccc21 | -5 | 3 | . | . | 1
Cc1cc(N2CCN(c3ccccc3)CC2)nc(-n2nc(C)cc2C)n1 | 26 | 2 | 72* | 0 | 9
CCOc1ccccc1Nc1ccnc2cc(Cl)ccc12 | 17 | 4 | 53* | 0 | 11
O=C(c1ccc(CNS(=O)(=O)c2ccc(Br)cc2)cc1)N1CCCC1 | -2 | -3 | 1 | 0 | -18
O=C(CN(C(=O)CSc1nc2ccccc2o1)c1ccccc1F)NC1CCCCC1 | 8 | 2 | 65* | 0 | -5
O=C(CSc1nc2ccccc2c2nc3ccccc3n12)NCc1ccco1 | 12 | 45 | 18 | 0 | 103*
CCOc1ccc(OCCOc2cccc(C(F)(F)F)c2)cc1 | 8 | -7 | -2 | 0 | -13
Cc1noc(/C=C/c2ccco2)c1S(=O)(=O)N1CCC(C(=O)N2c3ccccc3CC2C)CC1 (centres undefined) | 58* | 13 | 43 | 0 | 13
CCOC(=O)N1CCN(S(=O)(=O)c2ccc3c4c(cccc24)C(=O)N3)CC1 | -6 | 5 | . | . | 6
CCOc1cc(NC(=O)c2cccs2)c(OCC)cc1NC(=O)CCC(=O)NCCN1CCOCC1 | 5 | -10 | -8 | 0 | -22
CC1=C(C)/C(=N\OC(=O)/C=C/c2ccccc2)C=CC1=O | -21 | -3 | 100* | 0 | 13
COc1ccc(NC(=O)CCc2nnc3ccc(N4CCC5(CC4)OCCO5)nn23)cc1 | -4 | -3 | . | . | -1
COc1cc(/C=N/NS(=O)(=O)c2ccc3ccccc3c2)ccc1OCc1ccc(C(=O)O)cc1 | -14 | -74* | . | . | -78
Cc1ccc(CNS(=O)(=O)c2ccc(C)s2)cc1 | -18 | 1 | . | . | 26
COc1ccc(/C=N/NC(=O)c2ccc3nc[nH]c3c2)c(OC)c1OC | -3 | -14 | . | . | -8
Nc1n[nH]c(N)c1N=Nc1ccc2c(c1)OCO2 | 74* | 17 | -1 | 0 | 41
COC(=O)c1cc(S(=O)(=O)N2CCCCC2)c[nH]1 | -5 | 1 | . | . | 4
COC(=O)CNc1nc(Cl)nc(Nc2ccc(Cl)cc2)n1 | -2 | 2 | 0 | 0 | 10
COc1ccc(/C=C(/NC(=O)c2ccccc2Cl)C(=O)NCCCC(=O)O)cc1 | -7 | -2 | -6 | 0 | -1
CN(C(=O)c1sc2nc(N3CCOCC3)c3c(c2c1N)CCCC3)c1ccccc1 | 35 | 15 | 100* | -1 | 23
O=C(O)C1CCCCC1C(=O)Nc1cccc(C(=O)N2CCCCC2)c1 (centres undefined) | -16 | -56* | -4 | 0 | -65
Cc1nn(Cc2ccc(Cl)cc2Cl)c(C)c1NC(=O)c1ccc(COc2cc(Cl)ccc2Cl)o1 | 59* | 9 | 15 | 0 | 17
CC(=O)N1c2ccc(S(=O)(=O)N3CCC(C(=O)Nc4cccc(Cl)c4)CC3)cc2CC1C (centres undefined) | 1 | 0 | . | . | 28
SMILES | T cruzi inh | HSF1 inhib | Lmaj promast | Hsp70 activator | HSF1 activator
CSc1nc(N(C)C)nc(N2CC(=O)N(CCNS(=O)(=O)c3ccc(C)cc3)C2=N)n1 | 18 | 4 | 7 | 0 | 0
CCOC(=O)c1c(C)[nH]c(C(=O)COC(=O)CNC(=O)c2ccc(Cl)cc2Cl)c1C | -8 | -15 | 52* | 0 | -13
CC(C)SC1=NC(C)(C)C=C(/C=C/c2c(Cl)cccc2Cl)N1 | -7 | 28 | 100* | 0 | 32
Cc1cccc(NC(=O)CSc2nnc(CNC(=O)c3ccc(S(=O)(=O)N(C)C)cc3)n2-c2cccc(C)c2)c1 | 11 | -3 | 72* | 0 | -3
CN(CCO)c1ncnc2c1sc1nc(N3CCOCC3)c3c(c12)CCC3 | -17 | 3 | . | . | 1
C=C(C(=O)c1ccccc1)C(C(=C)C(=O)c1ccccc1)c1ccc(OC)cc1 | 55* | 129 | . | . | 143*
COC(=O)c1cc(S(=O)(=O)NCc2ccccc2)cn1C | 4 | 7 | . | . | 9
CCc1ccc(C(=O)Nc2nc3ccccc3[nH]2)cc1 | 31 | -23 | . | . | -18
CSc1ncccc1C(=O)NCCc1ccccc1F | -3 | 0 | . | . | -22

Screens from PubChem.
